Experimental data taken from publication PMC6370590 (European journal of pharmaceutical sciences : official …, 2018).
Values belong to the compound of their own block, whether it stands above or below them.

How the values were obtained:
[1] = target: T1, 14M_zTDP2^cat (humanized zebrafish TDP2 catalytic domain) (Danio rerio, UniProt Q5XJA0, A139S/C239T/C322L/D120S/K240R/K309Q/K314L/L136N/P317T/R321K/S320C/T315G/V316I/V319A/Y318A); assay: 14M_zTDP2^cat fluorescence-based biochemical assay; conditions: for LE (ligand efficiency): LE = 1.4 x pIC50 / HAC; for LELP (ligand efficiency dependent lipophilicity): LELP = LE / cLogP as printed; for LLE (lipophilic ligand efficiency): LLE = pIC50 - cLogP; for TDP2 inhibition, SAR statement: compared with hit 11a
T1 sequence (Q5XJA0 120-369 D120S/L136N/A139S/C239T/K240R/K309Q/K314L/T315G/V316I/P317T/Y318A/V319A/S320C/R321K/C322L): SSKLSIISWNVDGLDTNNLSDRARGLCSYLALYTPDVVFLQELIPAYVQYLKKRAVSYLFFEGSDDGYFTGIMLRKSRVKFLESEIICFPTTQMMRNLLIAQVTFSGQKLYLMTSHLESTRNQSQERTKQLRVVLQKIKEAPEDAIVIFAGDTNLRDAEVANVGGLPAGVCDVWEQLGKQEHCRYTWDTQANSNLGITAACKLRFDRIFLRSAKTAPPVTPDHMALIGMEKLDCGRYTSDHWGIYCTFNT
In short: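 Humanized zebrafish TDP2 catalytic domain (residues 120–369), 6.25 pM final, pre-incubated 10 min with test compound in pH 7.4 Tris buffer (10 mM MgCl₂, 80 mM KCl, 0.05% Tween-20, 1 mM DTT). Reaction started with 1 μM (final) FAM-phosphotyrosyl-GATCT-BHQ-1 substrate at 25 °C. Fluorescence ([…]) read kinetically over 60 min. % inhibition normalised to DMSO and no-enzyme controls. IC₅₀ fitted from 10–12 concentrations.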

[2] = target: T2, SUMO hTDP2^cat (Homo sapiens, UniProt O95551); assay: SUMO hTDP2^cat fluorescence-based biochemical assay
T2 sequence (O95551 110-362): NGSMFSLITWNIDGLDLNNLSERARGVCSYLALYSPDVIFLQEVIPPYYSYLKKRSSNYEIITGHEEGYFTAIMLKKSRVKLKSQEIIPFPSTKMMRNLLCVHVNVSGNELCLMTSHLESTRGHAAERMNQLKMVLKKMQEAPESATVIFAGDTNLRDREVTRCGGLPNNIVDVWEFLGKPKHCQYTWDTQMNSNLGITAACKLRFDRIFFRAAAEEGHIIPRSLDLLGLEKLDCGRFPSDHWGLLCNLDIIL

- LE (ligand efficiency) [1]: 0.32
- LELP (ligand efficiency dependent lipophilicity) [1]: 4.9
- LLE (lipophilic ligand efficiency) [1]: 2.3
- IC50 [2]: 113 ± 10 µM
Structure (SMILES): COc1ccc2nc(NC(=N)N)nc(C)c2c1 [Compound 11a, 1-(6-Methoxy-4-methylquinazolin-2-yl) guanidine]

- fold increase in potency over the original HTS hit 11a ([2]; ratio of IC50 values): 6.4 fold
Structure (SMILES): COc1ccc2nc(Nc3nc(C)c(C)c(=O)[nH]3)nc(C)c2c1 [Compound 12a, 2-((6-Methoxy-4-methylquinazolin-2-yl)amino)-5,6-dimethylpyrimidin-4(3H)-one]

- LE (ligand efficiency) [1]: 0.30
- LELP (ligand efficiency dependent lipophilicity) [1]: 14
- LLE (lipophilic ligand efficiency) [1]: 0.29
Structure (SMILES): Cc1ccc(-c2nn3c(-c4ccco4)nnc3s2)cc1C [Compound 19a, 6-(3,4-Dimethylphenyl)-3-(furan-2-yl)-[1,2,4]triazolo[3,4-b][1,3,4] thiadiazole]

The next lines start with the compound.

Structure (SMILES): CCOc1ccc2nc(NC(=N)N)nc(C)c2c1 [Compound 11b, 1-(6-Ethoxy-4-methylquinazolin-2-yl) guanidine]
- TDP2 inhibition, SAR statement [1]: did not interfere significantly with the activity

Structure (SMILES): Cc1nc(NC(=N)N)nc2ccc(Cl)cc12.Cl [Compound 11c, 1-(6-Chloro-4-methylquinazolin-2-yl) guanidine hydrochloride]
- inhibitory activity ([1]; up to 200 µM, vs. 11a): abrogated completely the inhibitory activity

Structure (SMILES): COc1ccc2nc(NC(=N)N)[nH]c(=O)c2c1 [Compound 15, 1-(6-Methoxy-4-oxo-3,4-dihydroquinazolin-2-yl)guanidine]
- TDP2 inhibition, SAR statement [1]: no inhibition was observed

Structure (SMILES): COc1ccccc1-c1nn2c(-c3ccco3)nnc2s1 [Compound 19b, 3-(Furan-2-yl)-6-(2-methoxyphenyl)-[1,2,4]triazolo[3,4-b][1,3,4]thiadiazole]
- TDP2 inhibition ([1]; concentrations up to 100 µM): did not exhibit significant TDP2 inhibition
